Assay outcomes as filed in PubChem.
This is a sample that favours compounds with a hit; in the whole collection about 2.9% have one here.
SENP7 block: blocks the human protease SENP7; Q9BQF6; inhibition, % at 5 µM; AID 434973; recombinant SENP7, Z-RLRGG-aminoluciferin luminescence, 40 min; actives 1.5% (n = 330,000);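 active = inhibition above about 50% at the single test dose, limit read from the data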
SENP6 inh: blocks the human protease SENP6; Q9GZR1; Recombinant SENP6 catalytic domain, aminoluciferin luminescence; inhibition, % at 10 µM; actives 1.8% (n = 330,000);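 active = inhibition above about 50% at the single tested dose, limit read from the data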
Target sequence (Q9GZR1 628-1112 limits assumed): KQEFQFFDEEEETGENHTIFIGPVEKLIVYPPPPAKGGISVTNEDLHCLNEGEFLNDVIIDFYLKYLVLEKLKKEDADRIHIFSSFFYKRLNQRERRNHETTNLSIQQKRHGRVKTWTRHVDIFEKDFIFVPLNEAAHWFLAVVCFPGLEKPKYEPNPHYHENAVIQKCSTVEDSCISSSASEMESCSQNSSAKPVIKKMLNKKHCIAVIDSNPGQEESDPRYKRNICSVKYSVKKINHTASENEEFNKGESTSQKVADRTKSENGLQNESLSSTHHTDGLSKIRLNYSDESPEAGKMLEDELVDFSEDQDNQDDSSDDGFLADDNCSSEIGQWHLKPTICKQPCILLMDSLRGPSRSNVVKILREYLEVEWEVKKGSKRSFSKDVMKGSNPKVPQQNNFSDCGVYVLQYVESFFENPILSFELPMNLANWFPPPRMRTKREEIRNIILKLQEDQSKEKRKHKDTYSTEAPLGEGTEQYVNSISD
SENP8 block-1: SENP8 (human) protease inhibition | actives 0.64% (n = 360,000) | AID 602440 | inhibition, % at 20 µM | recombinant SENP8, Nedd8 substrate fluorescence; in the data active = inhibition mostly above about 40%, no sharp cut-off; inactive = mostly below about 27%
Target sequence (Q96LD8 whole entry, looked up): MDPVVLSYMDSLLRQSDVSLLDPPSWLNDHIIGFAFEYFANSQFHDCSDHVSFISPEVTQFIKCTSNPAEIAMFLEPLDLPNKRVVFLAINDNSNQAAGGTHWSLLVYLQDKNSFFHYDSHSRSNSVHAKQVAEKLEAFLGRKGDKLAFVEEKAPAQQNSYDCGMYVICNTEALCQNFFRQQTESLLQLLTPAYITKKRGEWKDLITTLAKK
SENP8 block-2: inhibitors of human SENP8 protease. purified SENP8, Z-RLRGG-aminoluciferin cleavage, luminescence. actives 1.2% (n = 330,000). AID 2540. Q96LD8. inhibition, % at 10 µM; in the data active = inhibition above about 50%
SENP1 FRET inh: blocks the human SENP1 SUMO protease catalytic domain. Q9P0U3. inhibition, % at 10 µM. recombinant SENP1 catalytic domain, CyPet-SUMO1-YPet FRET cleavage. actives 0.21% (n = 360,000);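 active = inhibition at least 30% at 10 µM, raw YFP signal under a set limit, fluorescence ratio 0.5 to 1.5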
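Assay system – human recombinant His6-tagged SENP1 catalytic domain enzyme · Input – SENP1 enzyme, 20 pM final · Buffer or medium – Tris pH 8 buffer plus EDTA, NaCl, BME, BSA, NP40, catalase · Schedule – 50 min reaction at room temperature · Technique – FRET read of cyan and yellow fluorescence · Control set – no-enzyme wells low, DMSO-plus-enzyme wells high control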
HSP90 refold inh: blocks HSP90-mediated luciferase refolding in reticulocyte lysate. Rabbit reticulocyte lysate, luciferase refolding luminescence, 3 h. inhibition, % at 5.6 µM. actives 0.91% (n = 290,000). AID 1789;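 active = inhibition above the screen-wide mean plus 3 SD, computed separately per campaign, cut at about 16% in these data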;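 note: inhibitors lower the luminescence because luciferase stays unfolded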
SENP8 conf: human SENP8 inhibition, confirmed; shares compounds with SENP7 block; Recombinant SENP8, Z-RLRGG-aminoluciferin luminescence, 60 min; inhibition, % at 12.5 µM; actives 40% (n = 6,200);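 active = mean inhibition across replicates above about 50%, limit read from the data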
SENP6 conf: human SENP6 inhibition, confirmed | AID 488915 | shares compounds with SENP7 block | recombinant SENP6, Z-RLRGG-aminoluciferin luminescence | actives 58% (n = 6,200) | inhibition, % at 12.5 µM
SENP7 conf: human SENP7 inhibition, confirmed; shares compounds with SENP7 block; recombinant SENP7, Z-RLRGG-aminoluciferin luminescence, 40 min; inhibition, % at 12.5 µM; actives 69% (n = 6,200)
Casp3 select: selectivity test for SENP inhibitors: human caspase-3 inhibition. shares compounds with SENP7 block. purified caspase-3, Z-DEVD-aminoluciferin luminescence, 60 min. inhibition, % at 12.5 µM. actives 60% (n = 6,200);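 active = mean inhibition above about 50%, limit read from the data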
Luc interf: interferes with luciferase luminescence in SENP counter-screen | shares compounds with SENP7 block | Pre-incubated SENP8/Z-RLRGG-aminoluciferin, luciferase luminescence interference | inhibition, % at 12.5 µM | actives 39% (n = 6,200) | AID 488919;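 active = mean inhibition above about 50% when retested at one dose, limit read from the data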
A number is an active result; n = inactive; x = not tested or not shown.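 Rule for the calls, unless noted: active = mean inhibition above about 50% in the one-dose retest (limit read from the data); inactive = the rest.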

SMILES | SENP7 block | SENP6 inh | SENP8 block-1 | SENP8 block-2 | SENP1 FRET inh | HSP90 refold inh | SENP8 conf | SENP6 conf | SENP7 conf | Casp3 select | Luc interf
O=c1cc(-c2cccs2)oc2ccc(Cl)cc12 | 50 | 55 | n | n | n | n | n | n | 51 | n | n
CCCCn1c(=O)[nH]c(=O)c2c1nc(Cn1ncc(Cl)c(Cl)c1=O)n2CCC | n | n | n | n | n | n | x | x | x | x | x
COc1cccc(C(=O)/C=C/Nc2cccc(O)c2)c1 | 100 | 96 | n | 95 | n | n | 99 | 100 | 103 | 98 | 98
CCOC(=O)[C@]12CCC=C1N(Cc1ccccc1)C(=O)[C@H](CC(=O)NCc1ccc(OC)c(OC)c1)C2 | x | x | n | x | n | x | x | x | x | x | x
C/C(=N/OC(=O)c1ccc(C)cc1)c1cccs1 | 100 | 97 | n | 98 | n | n | 98 | 99 | 102 | 97 | 97
CCc1c(C)nc(N2CCN(c3ccc(Cl)cc3)CC2)[nH]c1=O | n | n | n | n | n | n | x | x | x | x | x
CC(=O)Oc1ccc(-c2csc(Nc3cccc(C)n3)n2)cc1 | 87.1 | 72.8 | n | 87.1 | n | n | n | n | 55.3 | 70.2 | n
O=C(Nc1ccc(N2CCOCC2)cc1N1CCOCC1)c1cccs1 | n | n | n | n | n | n | x | x | x | x | x
CCCCOc1ccc(-c2nc(-c3cccnc3)no2)cc1 | 78.9 | 81.0 | n | 64.1 | n | n | n | n | n | n | n
CCOC(=O)CNC(=O)CSc1ncnc2c1cnn2-c1ccc(OC)cc1 | n | 70 | n | 68 | n | n | n | n | n | 75 | n
O=C(CSc1nnc(-c2cccnc2)o1)Nc1ccccc1F | n | n | n | n | n | x | x | x | x | x | x
COC(=O)c1sccc1NC(=O)c1ccc(C)o1 | n | n | n | n | n | n | x | x | x | x | x
CC1(Cc2cc(Cl)ccc2C(F)(F)F)C(=O)Nc2cc(C(F)(F)F)ccc21 (stereo not drawn) | x | x | n | x | n | x | x | x | x | x | x
O=c1nc2c(-c3cccc(Br)c3)n[nH]n2c2ccccc12 | 80 | 88 | n | 92 | n | n | n | n | n | 61 | n
CC(C)Cc1csc(NC(=O)c2ccc(Br)cc2)c1C(=O)O | n | 94 | n | 88 | n | n | 92 | 94 | 92 | 80 | 58
COc1cc(C=C2C(=O)c3ccccc3C2=O)cc(OC)c1 | n | n | n | n | n | n | x | x | x | x | x
CCC(=O)Nc1cc2nn(-c3ccc(OC)cc3)nc2cc1C | 57 | n | n | n | n | n | n | n | n | n | n
COc1cccc(CNC(=O)[C@@H]2CCCN2C(=O)[C@@H]2CCCN2C(=O)c2cccc(OC)c2)c1 | x | x | n | x | n | x | x | x | x | x | x
CCCN(CC1CC1)c1nc(N)c2c(N)nc(OC)cc2c1C#N | n | 82 | n | 80 | n | n | n | n | n | n | n
CC1CCN(C(=O)c2ccc3c(c2)C(=O)c2ccccc2-3)CC1 | x | x | n | x | n | x | x | x | x | x | x
COc1cccc(C(=O)Nc2sc3c(c2C(=O)O)CCCC3)c1 | n | 89 | n | 84 | n | n | n | 74 | 68 | 79 | n
COc1cc(S(N)(=O)=O)c(OC)cc1N | n | n | n | n | n | n | x | x | x | x | x
O=C(Nc1ccc(Nc2ccccc2)cc1)Nc1ccccc1Cl | 85 | 88 | n | 86 | n | n | 71 | 89 | 99 | 56 | 63
Cc1cccc2cc(/C=N/Nc3ccc(C(=O)O)cc3)c(Cl)nc12 | n | 83 | n | 77 | n | n | 88 | 90 | 89 | 72 | n
CCN1CCN(C2=C(NS(=O)(=O)c3ccc(C)cc3)C(=O)c3ccccc3C2=O)CC1 | n | 52 | 43 | n | n | n | n | n | n | n | n
SMILES | SENP7 block | SENP6 inh | SENP8 block-1 | SENP8 block-2 | SENP1 FRET inh | HSP90 refold inh | SENP8 conf | SENP6 conf | SENP7 conf | Casp3 select | Luc interf
Oc1cc(Br)ccc1C=Nc1ccc(N2CCCCC2)cc1 | 53 | n | n | n | n | n | n | n | n | n | n
c1csc(-c2csc(-c3cccs3)n2)c1 | 55 | n | n | n | n | n | n | 60 | 82 | n | n
CCOC(=O)CNC(=O)CSc1ncnc2c1cnn2-c1ccc(C)cc1 | n | 52 | n | n | n | n | n | n | n | n | n
COc1ccc(-c2cc(-c3ccc(OC)cc3)[nH]n2)cc1 | n | n | n | n | n | n | x | x | x | x | x
O=C(NCCc1cccc(Cl)c1)c1cccc([N+](=O)[O-])c1 | n | n | n | n | n | n | x | x | x | x | x
O=C(O/N=C1/CCSc2ccccc21)c1ccccc1 | 74 | 89 | n | 79 | n | n | 90 | 89 | 98 | 79 | 75
O=C1OC2(CCCCC2)OC(=O)C1=CNc1ccc2c(c1)OCO2 | n | n | n | n | n | n | x | x | x | x | x
O=c1c2ccccc2cnn1-c1ccc(Br)cc1 | 66 | 58 | n | n | n | n | n | n | 67 | 67 | n
CNC[C@H]1Oc2ccc(NC(=O)Nc3ccccc3)cc2CC(=O)N([C@H](C)CO)C[C@H]1C | n | n | n | n | n | x | x | x | x | x | x
O=C(Oc1ccc2ccccc2c1Cl)N1CCCC1 | 57 | 73 | n | n | n | n | n | 52 | 84 | 53 | 59
O=c1[nH]c(N2CCOCC2)cc2ccccc12 | 96 | 91 | n | 87 | n | x | n | 76 | 61 | n | n
O=C(N/N=C/c1cccs1)c1n[nH]c2c1CCC2 | 77 | 79 | n | n | n | n | n | 70 | 89 | 90 | 51
CC1=CC(=C2C(=O)c3ccccc3C2=O)C=C(C)O1 | n | n | n | n | n | n | x | x | x | x | x
O=C(c1cccs1)c1coc2ccc(O)cc12 | n | 54 | n | n | n | n | n | n | 77 | n | n
Clc1ccc2nc3c4ccccc4cnn3c2c1 | 98 | 99 | n | 95 | n | n | 94 | 94 | 101 | 92 | n
O=C1c2ccccc2C(c2nnnn2Cc2ccccc2)N1CCc1c[nH]c2ccccc12 (stereo not drawn) | x | x | n | x | n | x | x | x | x | x | x
CN1C(=S)N(c2cccnc2)C(=O)/C1=C\c1ccc(C(C)(C)C)cc1 | n | n | n | n | n | n | x | x | x | x | x
